Assay [1] deals with Rattus norvegicus. In words: Inhibition of LPS-induced TNF production in rat pretreated at 20 mg/kg, po after […] by ELISA. Format: functional.
Assay [2] deals with Rattus norvegicus. Description: Inhibition of LPS-induced TNF production in rat pretreated at 5 mg/kg, po after […] by ELISA. The assay is classed as functional.
Assay [3] concerns Mus musculus. Description: Decrease of arthritis incidence in collagen-induced DBA/1 mouse at 30 mg/kg, po bid. The assay is classed as functional, organism-based. The arrangement: dose 30 mg/kg. The essentials:
(§1)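 Male DBA/1 mice; arthritis induced by subcutaneous type II chick collagen in Freund's adjuvant on days 1 and 21. Test agent given by oral gavage twice daily in Methocel/Tween, days 21-56. Weekly ip anti-TNF antibody served as comparator. Animals scored for signs of arthritis, with incidence compared with vehicle by logistic regression (p < 0.05); 8-10 mice per group.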

Assay [4] relates to Mus musculus. Description: Decrease of arthritis incidence in collagen-induced DBA/1 mouse at 15 mg/kg, po bid. The assay is classed as functional, organism-based. The arrangement: dose 15 mg/kg. The essentials:
as §1

In assay [5] the target is MAP kinase p38 (Homo sapiens, UniProt O15264+Q15759+Q16539+P53778). In words: Inhibition of p38 MAPK activity assessed as EGFR phosphorylation. The assay is classed as protein assay.

The source made the active and inactive calls. The rule behind the calls is not given here.

For the compound `OC1CCCN(c2[nH]nc(-c3ccc(Cl)cc3)c2-c2ccncc2)C1` (stereo not drawn), in assay [1], the inhibition in vivo at 20 mg/kg came out at 75%.
Regarding `CC1CN(c2[nH]nc(-c3ccc(Cl)cc3)c2-c2ccncc2)CC(C)N1` (stereo not drawn), in assay [1], the inhibition in vivo at 20 mg/kg is 96%. Further, the inhibition in vivo at 5 mg/kg in assay [2] was 93%.
Take `Clc1ccc(-c2n[nH]c(N3CCCC4CCCCC43)c2-c2ccncc2)cc1` (stereo not drawn): in assay [1], the inhibition in vivo at 20 mg/kg is 33%.
As to `OC1CCN(c2[nH]nc(-c3ccc(Cl)cc3)c2-c2ccncc2)CC1`, the inhibition in vivo at 20 mg/kg in assay [1] was determined as 91%. In addition, the inhibition in vivo at 5 mg/kg in assay [2] stood at 52%.
Consider `Clc1ccc(-c2n[nH]c(N3CCN4CCC[C@H]4C3)c2-c2ccncc2)cc1`, for which the inhibition in vivo at 20 mg/kg in assay [1] is 89%.
As for `CN1CCN(c2[nH]nc(-c3ccc(Cl)cc3)c2-c2ccncc2)CC1`, the inhibition in vivo at 20 mg/kg in assay [1] is 95%. Also, the result in assay [3] and in assay [4] was Active. The inhibition in vivo at 5 mg/kg in assay [2] came to 98%.
As for `Clc1ccc(-c2n[nH]c(N3CCC4CCCCC4C3)c2-c2ccncc2)cc1` (stereo not drawn), the inhibition in vivo at 20 mg/kg in assay [1] was 11%.
On the same count and under the same terms, for `CC1CC(C)CN(c2[nH]nc(-c3ccc(Cl)cc3)c2-c2ccncc2)C1` (stereo not drawn) the value was 53%.
For the compound `CC1CN(c2[nH]nc(-c3ccc(Cl)cc3)c2-c2ccncc2)CCN1` (stereo not drawn), the inhibition in vivo at 20 mg/kg in assay [1] is 95%. The IC50 in assay [5] amounted to 0.016 µM. In addition, the inhibition in vivo at 5 mg/kg in assay [2] was 84%.
As to `CC1CCN(c2[nH]nc(-c3ccc(Cl)cc3)c2-c2ccncc2)CC1`, in assay [1], the inhibition in vivo at 20 mg/kg was found to be 16%.
Same read-out and setting: for `Clc1ccc(-c2n[nH]c(N3CCc4ccccc4C3)c2-c2ccncc2)cc1` the value was 12%.

Source of the values: ChEMBL document CHEMBL1138242, “Synthesis, crystal structure, and activity of pyrazole-based inhibitors of p38 kinase” (J Med Chem, 2007).
